This note sets out measurements from ChEMBL document CHEMBL4152223 (Eur J Med Chem, 2018).

In brackets after ≈: the same amount, converted by molar mass. Activity calls are given as the source filed them. The calls are words filed in the database; no cut-off is given here.

The subject of one data set is HepG2. Nature of the data set: Cytotoxicity against human HepG2 cells assessed as reduction in cell viability by MTS assay. Format: cell-based. The method in brief: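 HepG2 human hepatocellular carcinoma cells (passage 2-4) were cultured in Eagle's MEM with 10% FBS, 1% L-glutamine and non-essential amino acids. Compounds were dissolved in DMSO and tested in triplicate at eight concentrations. Viability was read by colorimetric MTS tetrazolium reduction. Controls were 100% viability and 0% viability (10% DMSO). IC50 is the concentration reducing viability to 50% of control.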
On the technique in general: Formazan colour is commonly taken as a measure of viable cells.

Data set [1] concerns Mycobacterium kansasii. Nature of the data set: Antimycobacterial activity against Mycobacterium kansasii 6509/96 after 7 days. Type of data set: functional. To be noted: 6509/96, 168 h.
Data set [2] has as its target T1, Enoyl-[acyl-carrier-protein] reductase [NADH] (Mycobacterium tuberculosis) (UniProt P9WGR1).
T1 sequence (whole entry): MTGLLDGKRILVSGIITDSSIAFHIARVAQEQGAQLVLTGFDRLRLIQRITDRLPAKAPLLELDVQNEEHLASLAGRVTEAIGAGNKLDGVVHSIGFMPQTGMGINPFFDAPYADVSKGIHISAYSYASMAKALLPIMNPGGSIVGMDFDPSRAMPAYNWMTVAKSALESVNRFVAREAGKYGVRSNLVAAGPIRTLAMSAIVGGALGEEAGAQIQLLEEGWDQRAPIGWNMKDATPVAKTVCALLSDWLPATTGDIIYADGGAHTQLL
Nature of the data set: Inhibition of Mycobacterium tuberculosis H37Rv InhA assessed as reduction of trehalose monomycolate synthesis at 40 uM preincubated for 1 hr followed by [14C]glucose addition and measured after 24 hrs by TLC analysis.

The target of data set [3] is T1, Enoyl-[acyl-carrier-protein] reductase [NADH] (Mycobacterium tuberculosis). As to the kind of experiment: Inhibition of Mycobacterium tuberculosis H37Rv InhA assessed as reduction of alpha mycolic acid synthesis at 40 uM preincubated for 1 hr followed by [14C]glucose addition and measured after 24 hrs by TLC analysis.
Data set [4] deals with Mycobacterium tuberculosis. As to the kind of experiment: Antimycobacterial activity against Mycobacterium tuberculosis H37Rv after 21 days. Format: functional. Particulars: 504 h.
For data set [5], the system named is Mycobacterium kansasii. Nature of the data set: Antimycobacterial activity against Mycobacterium kansasii 6509/96 after 21 days. To be noted: 6509/96, 504 h. Format: functional.
The target in data set [6] is T1, Enoyl-[acyl-carrier-protein] reductase [NADH] (Mycobacterium tuberculosis). Nature of the data set: Inhibition of Mycobacterium tuberculosis H37Rv InhA assessed as reduction of cardiolipin synthesis at 40 uM preincubated for 1 hr followed by [14C]glucose addition and measured after 24 hrs by TLC analysis.
Data set [7] shares this target. Nature of the data set: Inhibition of Mycobacterium tuberculosis H37Rv InhA assessed as reduction of phosphatidylethanolamine synthesis at 40 uM preincubated for 1 hr followed by [14C]glucose addition and measured after 24 hrs by TLC analysis.
In data set [8] the test system is Mycobacterium kansasii. As to the kind of experiment: Antimycobacterial activity against Mycobacterium kansasii 235/80 after 14 days. Type of data set: functional. Particulars: 235/80, 336 h.
The test system of data set [9] is Mycobacterium avium. As to the kind of experiment: Antimycobacterial activity against INH/RIF/OFX resistant Mycobacterium avium 330/88 after 14 days. Format: functional. To be noted: 330/88, 336 h.
Data set [10] concerns the target T1, Enoyl-[acyl-carrier-protein] reductase [NADH] (Mycobacterium tuberculosis). Nature of the data set: Inhibition of Mycobacterium tuberculosis H37Rv InhA assessed as reduction of trehalose dimycolate synthesis at 40 uM preincubated for 1 hr followed by [14C]glucose addition and measured after 24 hrs by TLC analysis.
The test system of data set [11] is Mycobacterium tuberculosis. Nature of the data set: Effect on short chain fatty acid acid synthesis in Mycobacterium tuberculosis H37Rv at 40 uM preincubated for 1 hr followed by [14C]glucose addition and measured after 24 hrs by TLC analysis. Format: functional, organism-based.
Data set [12] addresses T1, Enoyl-[acyl-carrier-protein] reductase [NADH] (Mycobacterium tuberculosis). Nature of the data set: Inhibition of Mycobacterium tuberculosis H37Rv InhA assessed as reduction of methyl esters of fatty acid synthesis at 40 uM preincubated for 1 hr followed by [14C]glucose addition and measured after 24 hrs by TLC analysis.
Data set [13] deals with Mycobacterium tuberculosis. As to the kind of experiment: Antimycobacterial activity against Mycobacterium tuberculosis H37Rv after 14 days. Type of data set: functional. To be noted: 336 h.
Data set [14] concerns Mycobacterium tuberculosis. Nature of the data set: Antimycobacterial activity against Mycobacterium tuberculosis H37Rv over producing InhA after 25 days by drop dilution method. Type of data set: functional, organism-based.
Data set [15] deals with Mycobacterium kansasii. As to the kind of experiment: Antimycobacterial activity against Mycobacterium kansasii 235/80 after 21 days. Type of data set: functional. To be noted: 235/80, 504 h.
In data set [16] the test system is Mycobacterium avium. Nature of the data set: Antimycobacterial activity against INH/RIF/OFX resistant Mycobacterium avium 330/88 after 21 days. Format: functional. To be noted: 330/88, 504 h.
Data set [17] is described as follows: Selectivity index, ratio of IC50 for human HepG2 cells to MIC for Mycobacterium tuberculosis H37Rv after 14 days. Format: toxicity. Particulars: read-out: Selectivity Index. The method in brief:
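SI is calculated as HepG2 IC50 divided by MIC. HepG2 cells (passage 2-4) were grown in EMEM with 10% FBS, L-glutamine and non-essential amino acids. Compounds in DMSO were tested in triplicate at eight concentrations, and viability was read by MTS tetrazolium reduction. IC50 is the concentration reducing viability to 50% of control. 10% DMSO served as the 0% viability control.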

The subject of data set [18] is Mycobacterium kansasii. As to the kind of experiment: Antimycobacterial activity against Mycobacterium kansasii 6509/96 after 14 days. Format: functional. Particulars: 6509/96, 336 h.
In data set [19] the test system is Mycobacterium kansasii. As to the kind of experiment: Antimycobacterial activity against Mycobacterium kansasii 235/80 after 7 days. Type of data set: functional. Particulars: 235/80, 168 h.
Data set [20] has as its target T1, Enoyl-[acyl-carrier-protein] reductase [NADH] (Mycobacterium tuberculosis). Nature of the data set: Inhibition of Mycobacterium tuberculosis H37Rv InhA assessed as reduction of methoxy and keto mycolic acid synthesis at 40 uM preincubated for 1 hr followed by [14C]glucose addition and measured after 24 hrs by TLC analysis.
Data set [21] concerns Mycobacterium tuberculosis. As to the kind of experiment: Antimycobacterial activity against Mycobacterium tuberculosis H37Rv after 25 days by drop dilution method. Type of data set: functional, organism-based.
In data set [22] the target is T1, Enoyl-[acyl-carrier-protein] reductase [NADH] (Mycobacterium tuberculosis). As to the kind of experiment: Inhibition of Mycobacterium tuberculosis H37Rv InhA assessed as reduction of trehalose dimycolate synthesis at 4 to 8 uM preincubated for 24 hrs followed by [14C]acetate addition and measured after 24 hrs by TLC analysis.
Data set [23] shares this target. As to the kind of experiment: Inhibition of Mycobacterium tuberculosis H37Rv InhA assessed as reduction of phosphatidylethanolamine synthesis at 4 to 8 uM preincubated for 24 hrs followed by [14C]acetate addition and measured after 24 hrs by TLC analysis.
Data set [24] has the same target. Nature of the data set: Inhibition of Mycobacterium tuberculosis H37Rv InhA assessed as reduction of methyl esters of fatty acid synthesis at 4 to 8 uM preincubated for 24 hrs followed by [14C]acetate addition and measured after 24 hrs by TLC analysis.
For data set [25] the target is unchanged. As to the kind of experiment: Inhibition of Mycobacterium tuberculosis H37Rv InhA assessed as reduction of alpha mycolic acid synthesis at 4 to 8 uM preincubated for 24 hrs followed by [14C]acetate addition and measured after 24 hrs by TLC analysis.
For data set [26] the target is unchanged. Nature of the data set: Inhibition of Mycobacterium tuberculosis H37Rv InhA assessed as reduction of methoxy and keto mycolic acid synthesis at 4 to 8 uM preincubated for 24 hrs followed by [14C]acetate addition and measured after 24 hrs by TLC analysis.
The target is the same in data set [27]. Nature of the data set: Inhibition of Mycobacterium tuberculosis H37Rv InhA assessed as reduction of cardiolipin synthesis at 4 to 8 uM preincubated for 24 hrs followed by [14C]acetate addition and measured after 24 hrs by TLC analysis.
Data set [28] shares this target. Nature of the data set: Inhibition of Mycobacterium tuberculosis H37Rv InhA assessed as reduction of trehalose monomycolate synthesis at 4 to 8 uM preincubated for 24 hrs followed by [14C]acetate addition and measured after 24 hrs by TLC analysis.

On to `CNC(=O)NNC(=O)c1ccncc1`, for which the IC50 with HepG2 was above 5000 µM. Also, the minimal inhibitory concentration (MIC) with Mycobacterium kansasii [1] was 500 µM (≈ 97.1 µg/mL); in [4], 1 µM (≈ 0.194 µg/mL); against Mycobacterium kansasii [5], 1000 µM (≈ 194 µg/mL); in the data set on Mycobacterium kansasii [8] it was above 1000 µM; against Mycobacterium avium [9] it was above 1000 µM; in data set [13] it was 0.5 µM (≈ 0.0971 µg/mL). The MIC in the data set with Mycobacterium kansasii [15] is above 1000 µM; in the data set with Mycobacterium avium [16] it was above 1000 µM; against Mycobacterium kansasii [18], 500 µM (≈ 97.1 µg/mL); in the data set on Mycobacterium kansasii [19], 1000 µM (≈ 194 µg/mL). Moreover, the inhibition entry in [2], in data set [3], in data set [6], in data set [7], in data set [10] and in data set [12] was “Active” in each case. Besides, in data set [20], the inhibition result was “Active”. Moreover, the result in [11], in data set [14] and in data set [21] was inactive. For the same molecule, the selectivity ratio at 336 h in [17] was above 5000.
With `CCCCCCCCCCCCNc1nnc(-c2ccncc2)o1`, the 50% inhibitory concentration (IC50) in the data set on HepG2 is above 50 µM. The MIC amounted to 125 µM (≈ 41.3 µg/mL) with Mycobacterium kansasii [1]; 8 µM (≈ 2.64 µg/mL) in [4]; 125 µM (≈ 41.3 µg/mL) against Mycobacterium kansasii [5]; 125 µM (≈ 41.3 µg/mL) with Mycobacterium kansasii [8]; 8 µM (≈ 2.64 µg/mL) in the data set on Mycobacterium avium [9]; 4 µM (≈ 1.32 µg/mL) in data set [13]. Moreover, the MIC in the data set on Mycobacterium kansasii [15] worked out at 125 µM (≈ 41.3 µg/mL); in the data set on Mycobacterium avium [16], 16 µM (≈ 5.29 µg/mL); against Mycobacterium kansasii [18], 125 µM (≈ 41.3 µg/mL); in the data set with Mycobacterium kansasii [19], 125 µM (≈ 41.3 µg/mL). Besides, the inhibition entry in data set [22], in data set [23], in data set [24], in [25], in data set [26] and in data set [27] was “inactive” throughout. Moreover, in data set [28], the inhibition result is “inactive”. The result in [14] and in [21] was Active. In addition, in data set [17], the selectivity ratio at 336 h was above 6.25.

By IC50 is commonly meant the concentration needed to halve the response being measured. The MIC is the least concentration at which growth counts as inhibited. Low values mean greater potency, high ones weaker potency.
